Source: ChEMBL document CHEMBL4334455, “Synthesis of Usnic Acid Derivatives and Evaluation of Their Antiproliferative Activity against Cancer Cells” (J Nat Prod, 2019)
pIC50: −log10 of the molar value. Active and inactive are the calls of the source. No cut-off for these calls is given here.

Legend:
MCF7 [1] = assay: Induction of vacuolization in human MCF7 cells at 8.7 uM after 24 to 48 hrs in presence of early autophagy inhibitor, wortmannin by TEM analysis; format: functional, cell-based
MCF7 [2] = assay: Induction of apoptosis in human MCF7 cells assessed as increase in Bax level at 2.9 uM after 24 hrs by immunoblot analysis relative to control; format: functional
Summary of the method: (§1)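 Proteins run on SDS-PAGE, transferred to PVDF, blocked in 5% milk/PBS, primary antibody overnight at 4 °C (cleaved PARP, Bax, Bcl-2), secondary 1 h at room temperature. Reprobed for β-actin; densitometry corrected for loading.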

MCF7 [3] = assay: Induction of apoptosis in human MCF7 cells at 2.9 uM after 48 hrs by Annexin-V/7-AAD staining based flow cytometric analysis relative to control; format: functional
Summary of the method: (§2)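 MCF-7 cells treated 48 h, stained with annexin V and 7-AAD (Muse annexin V and dead cell kit), and apoptotic and necrotic fractions counted by flow cytometry. Mean ± SE of three independent experiments; ANOVA with Bonferroni post hoc test.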

MCF7 [4] = assay: Induction of vacuolization in human MCF7 cells at 8.7 uM after 24 hrs in presence of 0.5 uM actin dynamics inhibitor, cytochalasin-D by light microscopic analysis; format: functional, cell-based
[5] = Cytotoxicity against human HDFa cells assessed as reduction in cell viability after 48 hrs by MTT assay; format: cell-based
Summary of the method: (§3)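 Cells seeded at 4 × 10³/well for 24 h runs and for PC-3, or 2 × 10³/well for MCF-7 and HeLa 48 h runs, and attached overnight. Medium replaced with compound-containing medium for 24 or 48 h. MTT (4 mg mL⁻¹) added for the final 3 h, formazan dissolved in DMSO, absorbance read at 570 nm (reference 660 nm). IC₅₀ calculated from at least three independent experiments in duplicate, mean ± SE.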

MCF7 [6] = assay: Induction of apoptosis in human MCF7 cells assessed as increase in cleaved PARP level at 8.7 uM after 24 hrs by immunoblot analysis relative to control; format: functional; summary of the method: as §1
MCF7 [7] = assay: Induction of apoptosis in human MCF7 cells assessed as increase in cleaved PARP level at 2.9 uM after 24 hrs by immunoblot analysis relative to control; format: functional; summary of the method: as §1
[8] = Cytotoxicity against human HDFa cells assessed as reduction in cell viability after 24 hrs by MTT assay; format: cell-based; summary of the method: as §3
MCF7 [9] = assay: Antiproliferative activity against human MCF7 cells assessed as reduction in cell viability after 48 hrs by MTT assay; format: functional, cell-based; details: Homo sapiens, MCF7, 48 h; summary of the method: as §3
MCF7 [10] = assay: Induction of cytoplasmic vacuolization in human MCF7 cells at 8.7 uM after 24 to 48 hrs by TEM analysis; format: functional, cell-based
Summary of the method: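 MCF-7 cells (2 × 10⁵) attached overnight, then exposed to 8.7 μM derivative or DMSO for 24 or 48 h at 37 °C. Fixed in ice-cold 2.5% fixative; ultrathin 45 nm sections stained with uranyl acetate and lead citrate, imaged by TEM at 1650×.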

MCF7 [11] = assay: Antiproliferative activity against human MCF7 cells assessed as reduction in cell viability at 8.7 uM after 24 hrs in presence of 50 uM dynamin inhibitor, dynasore by MTT assay relative to control; format: functional, cell-based
MCF7 [12] = assay: Induction of vacuolization in human MCF7 cells at 8.7 uM after 24 hrs in presence of 50 uM dynamin inhibitor, dynasore by light microscopic analysis; format: functional, cell-based
MCF7 [13] = assay: Induction of apoptosis in human MCF7 cell at 8.7 uM after 48 hrs by Annexin-V/7-AAD staining based flow cytometric analysis relative to control; format: functional; summary of the method: as §2
HeLa = assay: Cell cycle arrest in human HeLa cells assessed as reduction in cell population at G2/M phase at 2.9 to 8.7 uM after 24 hrs by propidium iodide staining based flow cytometric analysis; format: functional
MCF7 [14] = assay: Antiproliferative activity against human MCF7 cells assessed as reduction in cell viability at 8.7 uM after 24 hrs in presence of 10 uM Na+/H+ exchange inhibitor, amiloride by MTT assay; format: functional, cell-based

| pIC50 (MCF7 [9]) | SMILES | Activity (MCF7 [1]) | fold change (FC) (MCF7 [2]) | fold change (FC) (MCF7 [3]) | Activity (MCF7 [4]) | pIC50 [5] | fold change (FC) (MCF7 [6]) | fold change (FC) (MCF7 [7]) | pIC50 [8] | Activity (MCF7 [10]) | inhibition (MCF7 [11]) | Activity (MCF7 [12]) | fold change (FC) (MCF7 [13]) | Activity (HeLa) | inhibition (MCF7 [14]) |
| --- | --- | --- | --- | --- | --- | --- | --- | --- | --- | --- | --- | --- | --- | --- | --- |
| 5.60 | CC(=O)c1c(O)c(C)c(O)c2c1OC1=Cc3onc(C)c3C(=O)[C@]12C | Active | 1.3 | 2 | Active | 5.52 | 4.1 | 4.4 | 5.04 | Active | Active | inactive | 3 | Active | Active |
| 5.54 | CC(=O)c1c(O)c(C)c(O)c2c1OC1=Cc3onc(C)c3C(=O)C12C (racemic) | Active | 1.02 | 2 | Active | 5.23 | 4.5 | 3.6 | < 5.00 | Active | Active | inactive | 3 | Active | Active |
